APP 5'UTR act = activates APP 5'UTR luciferase reporter; AID 1276; SH-SY5Y APP 5'UTR luciferase reporter, luminescence; zero percent = DMSO vehicle wells; hit rate 1% among 190,000; activation, % at 2 µM;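 active = activation above a set limit, based on mean plus 3 SD of controls, cut at about 140% in these data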
FLuc act counter = affects firefly luciferase, flagging false hits in luciferase stimulation screens | ATPlite luciferase biochemical, luminescence, 10 min; 0 = ATP-free wells, 1 = DMSO control | activation factor at 10 µM | 200,000 tested, under 10 active | AID 1027;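 active = luciferase activation factor, scaled between plate controls, of at least 2 with compound at 10 µM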
Target sequence (P08659 whole entry, looked up): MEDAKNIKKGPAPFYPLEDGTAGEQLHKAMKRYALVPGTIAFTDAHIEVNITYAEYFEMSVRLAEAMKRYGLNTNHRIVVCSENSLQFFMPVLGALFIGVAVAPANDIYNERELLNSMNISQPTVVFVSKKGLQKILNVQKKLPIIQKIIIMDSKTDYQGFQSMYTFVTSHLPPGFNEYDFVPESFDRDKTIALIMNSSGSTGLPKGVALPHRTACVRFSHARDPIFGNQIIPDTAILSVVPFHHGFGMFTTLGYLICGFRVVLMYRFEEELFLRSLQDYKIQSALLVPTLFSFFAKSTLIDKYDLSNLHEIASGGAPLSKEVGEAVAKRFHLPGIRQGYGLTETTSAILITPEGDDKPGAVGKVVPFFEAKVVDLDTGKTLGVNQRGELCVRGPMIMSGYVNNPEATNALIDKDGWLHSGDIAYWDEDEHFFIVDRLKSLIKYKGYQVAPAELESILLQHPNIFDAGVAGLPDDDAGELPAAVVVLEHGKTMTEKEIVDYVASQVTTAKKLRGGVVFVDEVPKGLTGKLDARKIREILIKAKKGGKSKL
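Assay system: Luciferase/luciferin detection reagent, cell-free biochemical luciferase assay / Read-out: luciferase activation / Benchmarks: No-ATP low control, compound-free enzyme-plus-ATP high control / Medium: PBS buffer for ATP / Detection: luminescence measurement of luciferase light output / Schedule: 10 min at ambient temperature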
FLuc inh counter = counter-screen for luciferase assay inhibitors: firefly luciferase inhibition | inhibition, % at 10 µM | hit rate 1.5% among 200,000 | AID 1006 | ATPLite firefly luciferase biochemical luminescence, 10 min | P08659;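 active = inhibition above about 50% when tested at 10 µM, limit read from the data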
NF-kB expr up = compounds increasing NF-kB expression in human neuronal cells. NF-kB reporter expression; stronger effect = higher value. fold change at 12.5 µM. hit rate 1.6% among 190,000; in the data active = fold change above about 3.3
C8 TRAIL sens = caspase-8 TRAIL sensitization; inhibition (viability loss, TRAIL sensitization), % at 10 µM; hit rate 1% among 360,000; NB7+C8 cells + TRAIL, ATPlite viability luminescence; AID 624354;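 active = compounds causing at least 50% loss of cell viability in the single-dose screen, relative to plate controls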
PPC-1+TRAIL kill = compounds killing PPC-1 cancer cells with TRAIL present (potentiator screen, no TRAIL-free arm) | cell killing (% activity), % at 4 µM or 5 µM | PPC-1 cells + TRAIL, ATPLite viability luminescence | hit rate 0.41% among 220,000;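 active = cell killing above 50% in the first pass at 4 µM, then a duplicate retest at 5 µM averaging 50% or more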
PPC1 cytotox = kills PPC-1 cells | shares compounds with PPC-1+TRAIL kill | PPC-1 viability, ATPlite luminescence, overnight | cytotoxicity, % at 5 µM | hit rate 50% among 1,200;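 active = reconfirmed compounds whose average cytotoxicity reaches 50% or more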
A number is an active result; – = inactive; · = no result given. Hits are enriched below; roughly 2.2% of the tested compounds scored in any of these assays.

SMILES	APP 5'UTR act	FLuc act counter	FLuc inh counter	NF-kB expr up	C8 TRAIL sens	PPC-1+TRAIL kill	PPC1 cytotox
COc1ccc2nc(Cl)c(/C=N/Nc3ccccn3)cc2c1	–	–	79	–	67	66	65
O=C1Nc2ccccc2-n2nnnc2C1N1CCN(C(=O)C2CCCO2)CC1 (stereo not given)	·	·	·	·	–	·	·
CC(=O)CSc1nnc(-c2ccc3c(c2)OCO3)o1	–	–	66.6	–	–	–	–
Nc1c(C(=O)NCCN2CCOCC2)c2nc3ccccc3nc2n1CCc1ccccc1F	–	–	–	–	–	–	–
Cc1ccc2c(c1)/C(=N/OS(=O)(=O)c1ccccc1)CCS2	–	·	·	·	–	·	·
CCCN(CC(=O)Nc1ccccc1C)C(=O)COc1c(C)cccc1C	·	·	·	·	–	·	·
Cn1cnc(S(=O)(=O)N2CCCCC2c2cc(C(=O)NCc3ccc(F)cc3)no2)c1 (stereo not given)	·	·	·	·	–	·	·
CCCOc1ccc2cc(-c3ccccn3)c(=O)oc2c1	–	–	92	–	89	79	80
Cc1ccc(CN2CCC(C)(Oc3cccc(Cl)c3)C2)cc1 (stereo not given)	·	·	·	·	–	·	·
CC1(C)CC(=O)C2=C(C1)OC1=C(C(=O)CC(C)(C)C1)C2c1ccc(O)c([N+](=O)[O-])c1	–	–	–	–	–	–	·
COc1cccc(-c2nc3ccccc3s2)c1O	212.0	–	86.6	6.44	73.4	61.3	64.2
CCC(=O)N1CCCC(C)(C(=O)Nc2ccc3scnc3c2)C1 (stereo not given)	·	·	·	·	–	·	·
Cc1ccc(-c2cn3c(=O)cc(C)[nH]c3n2)cc1	–	–	88	–	71	71	69
Oc1ccc(Br)cc1-c1cc(-c2ccco2)[nH]n1	–	–	–	–	–	–	·
Cc1ccccc1NC(=O)c1ccc2c(c1)OCCO2	–	–	–	–	–	–	–
Cc1ccc(NC(=O)CCNC(=O)Nc2ccccc2)cc1S(=O)(=O)N(C)C	·	·	·	·	–	·	·
O=C(/C=C/c1ccco1)Nc1ccc2c(c1)OCCO2	156	–	89	9.2	64	64	63
Cc1ccc(NC(=S)Nc2cccc3cnccc23)cc1C	–	–	–	–	–	–	–
CCCCNC(=O)C[C@@H]1C[C@@]2(C(=O)OC)CCCCC=C2N(Cc2ccc(Cl)cc2Cl)C1=O	·	·	·	·	–	·	·
CC(=O)C1=CCC(c2ccc(C)o2)N(S(=O)(=O)c2ccc(C)cc2)C1 (stereo not given)	·	·	·	·	–	·	·
Cc1ccc2nc(SCC(=O)Nc3cc(C)on3)[nH]c2c1	–	–	–	–	–	–	·
Cc1nnc(NC2=NCCC2)o1	–	–	–	–	–	–	·
Cc1cccc(NC(=S)NC(=O)C(c2ccccc2)c2ccccc2)n1	–	·	·	·	–	·	·
CC(=O)N=c1sc2cc(C)ccc2n1C	–	–	–	–	–	–	–
COC(=O)c1cc(-c2ccc(OC)cc2)on1	–	–	–	–	–	–	·
SMILES	APP 5'UTR act	FLuc act counter	FLuc inh counter	NF-kB expr up	C8 TRAIL sens	PPC-1+TRAIL kill	PPC1 cytotox
Cc1cccc(C(=O)N/N=C/c2ccc[nH]2)c1	–	–	–	–	–	–	·
CCCCN1CC(N2CCN(CCN(C)C)CC2)CS1(=O)=O (stereo not given)	·	·	·	·	–	·	·
Cc1ccc(-c2cc(=O)c3cc(Cl)ccc3[nH]2)cc1	138	–	57	–	·	65	60
COc1cccc(CN2CCC2(C)C(=O)Nc2ccc(C)c(O)c2)c1F (stereo not given)	·	·	·	·	–	·	·
CC1(c2nnnn2Cc2ccccc2)CCC(=O)N1c1ccc(N2CCOCC2)cc1 (stereo not given)	·	·	·	·	–	·	·
Cc1cc(C)n2nc(C(=O)Nc3ccc(S(=O)(=O)N4CCCC4)cc3)nc2n1	·	·	·	·	–	–	·
CCn1c(/C=C/c2ccccc2)nc2ccccc21	204.8	–	87.2	6.99	72.3	66.0	67.6
COc1ccc(C(=O)Nc2cccc(OC(=O)c3ccc(C)c(C)c3)c2)cc1	–	–	–	–	–	–	–
Cc1ccc(-c2sc(C(=O)NN)c(C)c2C#N)cc1	·	·	·	·	–	73.1	76.0
OC(c1cc(-c2ccc(Cl)cc2)nc2ccccc12)C1CCCCN1 (stereo not given)	·	·	·	·	–	–	–
O=[N+]([O-])c1ccc(N/N=C/c2sc(N3CCOCC3)nc2-c2ccccc2)c(S(=O)(=O)Nc2ccc(Cl)cc2)c1	–	–	–	–	–	–	–
CC(C)c1ccc(NC(=O)c2csnn2)cc1	–	–	68	7.6	–	–	–
COC(=O)c1ccc(C)c(NS(=O)(=O)c2ccc(C)c([N+](=O)[O-])c2)c1	–	–	–	–	–	–	·
C[C@H](O)[C@@H]1CN2CCc3c([nH]c4ccccc34)[C@@H]2C[C@@H]1N(C)C(=S)Nc1ccc(C#N)cc1	·	·	·	·	–	·	·
CC(C)(C)C(=O)Nc1cccc(-c2nc3ccccc3c(=O)o2)c1	–	–	–	–	59	52	53
NNC(=O)c1cc(-c2cccs2)nc2ccccc12	·	·	·	·	–	–	·
CCCCn1nnnc1C(c1ccccc1)N1CCN(c2cc(C)ccc2C)CC1 (stereo not given)	·	·	·	·	–	·	·
CCC(C(=O)Nc1c(C)cccc1C)n1c(-c2ccc(=O)[nH]c2)nc2ccccc21 (stereo not given)	·	·	·	·	–	·	·
O=C(/C=C/c1cn(CC(O)CN2CCCCC2)c2ccccc12)c1ccccc1 (stereo not given)	·	·	·	·	–	–	·
COC(=O)c1c(/N=C/N(C)C)sc2c1CCN(c1ncc(C(F)(F)F)cc1Cl)C2	–	–	–	–	–	–	·
CCc1nc2ccc(C(=O)NC3CCN(Cc4ccccc4)CC3)cn2c1N(C)Cc1cc2ccccc2s1	·	·	·	·	–	·	·
CCn1cc(-c2cc(C(=O)O)c3ccccc3n2)cn1	–	–	83	–	62	51	55
O=C1/C(=C/c2ccc(N3CCOCC3)o2)SC(=Nc2ccccc2)N1CCc1c[nH]c2ccccc12	–	–	–	–	–	–	–
COc1ccc(-c2cc(=O)c3cc(OC)ccc3o2)cc1	155	–	78	5.3	66	66	68
Nc1nc(CCl)nc(Nc2ccc3ccccc3c2)n1	·	·	·	·	95	96	95
SMILES	APP 5'UTR act	FLuc act counter	FLuc inh counter	NF-kB expr up	C8 TRAIL sens	PPC-1+TRAIL kill	PPC1 cytotox
COc1ccc([C@H]2CC(=O)C[C@@H](CCn3cc(CCc4ccccc4)nn3)O2)cc1	·	·	·	·	–	·	·
Cc1cc(C)nc(NC(=O)/C=C/c2cccs2)c1	–	–	–	–	–	–	·
COc1ccc(-c2cc3nc4n(c(=O)c3s2)CCCCC4)cc1	·	·	·	·	–	–	·
COC(=O)[C@H](CCSC)NC(=O)N1CCC(C)CC1	–	–	–	–	–	–	–
COc1ccc(C(C)(O)c2nc(-c3cnc4ccccc4c3)cs2)cc1 (stereo not given)	·	·	·	·	–	·	·
CC(C)(C)C(=O)Nc1cc2nn(-c3ccccc3)nc2cc1Cl	–	–	97	–	93	96	96
COc1cccc(Nc2nc(C(N)C3CCCCC3)cs2)n1 (stereo not given)	·	·	·	·	–	·	·
COc1cccc(-c2nnn(CC(=O)Nc3cc(OC)c(NC(=O)c4ccco4)cc3OC)n2)c1	–	–	–	–	–	–	–
Cc1cc2nc(-c3ccc(SCc4ccc(C(=O)O)cc4)nc3)[nH]c2cc1C	–	–	–	–	–	–	·
CCCCNC(=O)C(NC(=O)c1cccc2ccccc12)C(=O)c1ccccc1 (stereo not given)	·	·	·	·	–	·	·
Fc1ccc(-c2nc3c4ccccc4ccn3c2Cc2ccsc2)cc1	·	·	·	·	–	·	·

High-throughput results: PubChem, several laboratories
